Where a SMILES comes first, the peptide text is derived from it. [ ]: non-standard residue; d: D form. Hica(2S) = CC(C)C[C@H](O)C(=O)O

The nature of data set [1]: Solubility limit in water. It is filed as physicochemical.
Data set [2] in a line: TEM of nanofiber formation and degradation. Format: physicochemical. The settings on record: 2 mM in PBS, 37°C, 7 days.
Data set [3] in a line: Macroscopic hydrogel degradation visualised with Congo red. Format: physicochemical. The method, boiled down:
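50 µM Congo red added to the aqueous peptide solution (sonicated, held overnight at room temperature) while making 15 mM gels. Gels pipetted into multi-well dishes, immersed in PBS at 37°C and photographed over 28 days.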

Data set [4] is described as follows: Oscillating rheometry of hydrogels. It is filed as physicochemical. The method, boiled down: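 Peptide held overnight in water at 30 or 15 mM, cast on a glass slide inside an 8-mm filter-paper ring, and gelled under a PBS overlay for 2 h. PBS removed, parallel-plate frequency sweep 0.1–3.162 Hz at 0.1% strain, harmonic distortion under 10%. For ageing, gels held submerged in PBS at 37°C for 1 or 3 days. Mean ± SD of 3–5 separate gels; G'/G'' at 1 Hz compared by ANOVA-Tukey or t-test, p<0.05.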

Another data set relates to C3H10T½ cells. Put plainly: 3D microgel cell culture. Format: cell-based, mouse. The settings on record: C3H10T½ cells in hydrogel. In a few lines:
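Cells kept in Eagle's Basal Medium with 10% FBS, L-glutamine, 1 mM sodium pyruvate and non-essential amino acids. They were trypsinized, resuspended at 6,000 cells/µL in 10% sucrose with antibiotics, and mixed 1:2 with 22.5 mM aqueous peptide. The mixture (2,000 cells/µL) was pipetted into culture medium in 4–5 µL droplets to gel. Phase contrast imaging at day 3. MTS at 4 h, 3 and 5 days; mean ± SD of 3 wells.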

The subject of another data set is α-chymotrypsin. Conditions: cited from earlier work.
The next data set relates to trypsin. The settings on record: cited from earlier work.
For a further data set, the system named is papain. The settings on record: cited from earlier work.

With `CC(=O)N[C@@H](CCC(N)=O)C(=O)N[C@@H](CCC(N)=O)C(=O)N[C@@H](CCCCN)C(=O)N[C@@H](Cc1ccccc1)C(=O)N[C@@H](CCC(N)=O)C(=O)O[C@@H](CC(C)C)C(=O)N[C@@H](CCC(N)=O)C(=O)N[C@@H](Cc1ccccc1)C(=O)N[C@@H](CCC(=O)O)C(=O)N[C@@H](CCC(N)=O)C(=O)N[C@@H](CCC(N)=O)C(N)=O` [Depsi-L] (Ac-QQKFQ[Hica(2S)]QFEQQ-NH2; N-terminus assumed), in data set [1], the solubility is not below 30 mM. The “Nanofiber state by TEM at day 7” value in data set [2] is “shorter and thinner”. In data set [3] (15 mM acellular hydrogel, PBS, 37°C), the “Time for which integrity of acellular hydrogel could be maintained” value is on record as “about 14 days”. Also, the “Gel appearance over 28 days (Congo red stained)” value in data set [3] (15 mM hydrogel, immersed in PBS at 37°C, 28 days, representative of 3 gels) is “faded and disappeared”. Further, the “Storage modulus of hydrogel” value in data set [4] (30 mM hydrogel, PBS-gelled 2 hours, 0.1% strain, mean of 3 – 5 samples) is more than 100 kPa. Moreover, the “Storage modulus (G') relative to Q11 hydrogel” value in data set [4] (30 mM hydrogels, PBS-gelled 2 hours, 0.1% strain, calculated at 1 Hz) is reported as “about 6 times”. Moreover, in data set [4] (hydrogels submerged in PBS, 37°C, up to day 3), the “Change of hydrogel moduli (G', G'') over time” value was “decreased significantly”. Moreover, in the data set with C3H10T½ cells (over 5 days, MTS assay, 3 wells), the “Proliferation of encapsulated cells” value is given as “proliferated”. In addition, the “Morphology of encapsulated cells” value in the data set on C3H10T½ cells (phase contrast) is given as “more spread morphology”.
(AEAEAKAK)2: the Resistance to proteolysis result with α-chymotrypsin, in the data set with trypsin and with papain was “highly resistant” each time.

The record behind these values is PMC3819105 (Biomaterials science, 2013).
